For experiment [1], the system named is Malme-3M. Description: Anticancer activity against human MALME-3M cells after 48 hrs by SRB assay. It counts as functional. (In SRB staining, fixed cells bind dye roughly in proportion to their protein.)
The subject of experiment [2] is MDA-MB-231. As to the kind of experiment: Anticancer activity against human MDA-MB-231 cells after 48 hrs by SRB assay. Type of experiment: functional. The settings on record: MDA-MB-231, 48 h.
For experiment [3], the system named is A-375. As to the kind of experiment: Induction of apoptosis in human A375 cells assessed as caspase3 activation at 4 uM after 24 hrs by fluorimetry. Type of experiment: functional, cell-based. The essentials: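 Caspase-3 activity was measured by a fluorometric assay on lysates of treated and untreated A375 cells.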
Experiment [4] concerns A-375. Description: Cell cycle arrest in human A375 cells assessed as accumulation at G2/M phase at 4 uM after 24 hrs using propidium iodide staining by FACS. It counts as functional. In short, it runs like this:
(§1)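 Treated A375 cells (24 h) were harvested with trypsin-EDTA and fixed in ice-cold 70% ethanol (4 °C, 30 min). After a PBS wash, they were incubated with 1 mg/mL RNase A (37 °C, 30 min) and stained with propidium iodide solution containing trisodium citrate and Triton X-100. DNA content was measured by flow cytometry on 20,000 events. Controls were DMSO-treated.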
Background: In flow cytometry, cells or beads pass a laser one at a time.

The test system of experiment [5] is CAKI-1. As to the kind of experiment: Anticancer activity against human Caki1 cells after 48 hrs by SRB assay. Type of experiment: functional. Particulars: CAKI-1, 48 h.
For experiment [6], the system named is SF-539. As to the kind of experiment: Anticancer activity against human SF539 cells after 48 hrs by SRB assay. It counts as functional. Particulars: SF-539, 48 h.
The test system of experiment [7] is A549. Description: Anticancer activity against human A549 cells after 48 hrs by SRB assay. Particulars: A549, 48 h. It counts as functional. In short, it runs like this:
(§2)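 Grown in RPMI 1640 with 10% FBS and 2 mM L-glutamine at 37 °C, 5% CO2. Seeded at densities set by doubling time, then preincubated 24 h. Continuous 48 h drug exposure at four concentrations (0.1, 1, 10, 100), triplicate wells. Fixed with cold TCA (final 10%) at 4 °C, 60 min. Stained with 0.4% SRB in 1% acetic acid, eluted with 10 mM Tris base, read at 540/690 nm. Percent growth versus control wells.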

Experiment [8] concerns A498. As to the kind of experiment: Anticancer activity against human A498 cells after 48 hrs by SRB assay. Particulars: A498, 48 h. Type of experiment: functional.
Experiment [9] relates to DU-145. Description: Anticancer activity against human DU145 cells after 48 hrs by SRB assay. It counts as functional. Particulars: DU-145, 48 h.
Experiment [10] deals with A-375. As to the kind of experiment: Cell cycle arrest in human A375 cells assessed as accumulation at G0/G1 phase at 4 uM after 24 hrs using propidium iodide staining by FACS. It counts as functional. The essentials:
as §1

In experiment [11] the test system is SK-MEL-28. As to the kind of experiment: Anticancer activity against human SK-MEL-28 cells after 48 hrs by SRB assay. It counts as functional. The settings on record: SK-MEL-28, 48 h.
For experiment [12], the system named is NCI-H23. Description: Anticancer activity against human NCI-H23 cells after 48 hrs by SRB assay. It counts as functional. The settings on record: NCI-H23, 48 h.
Experiment [13] concerns OVCAR-8. Description: Anticancer activity against human OVCAR8 cells after 48 hrs by SRB assay. It counts as functional. Particulars: OVCAR-8, 48 h.
The subject of experiment [14] is A-375. Description: Induction of apoptosis in human A375 cells assessed as increase in PPAR protein level at 4 uM after 24 hrs by Western blotting. Type of experiment: functional, cell-based. The essentials:
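A375 cells were treated for 24 h and lysed in ice-cold RIPA buffer (1% NP-40, 0.5% deoxycholate, 0.1% SDS, protease inhibitors). Protein was quantified by Bradford assay, and 30 µg/lane was run on 12% SDS-PAGE and transferred to PVDF. Membranes were blocked 2 h at RT in TBST with 5% blocker, incubated with primary antibody overnight at 4 °C, then with HRP secondary (1:2000, 1 h, RT). Detection was by chemiluminescence, with β-actin as loading control.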
(In general: A western blot detects proteins with antibodies after separation by electrophoresis.)

For experiment [15], the system named is UACC-62. As to the kind of experiment: Anticancer activity against human UACC62 cells after 48 hrs by SRB assay. It counts as functional. The settings on record: UACC-62, 48 h.
Experiment [16] deals with M14. As to the kind of experiment: Anticancer activity against human M14 cells after 48 hrs by SRB assay. It counts as functional. The settings on record: M14, 48 h.
A short description of experiment [17]: Anticancer activity against human Hs 578T cells after 48 hrs by SRB assay. It counts as functional.
For experiment [18], the system named is SK-MEL-2. Description: Anticancer activity against human SK-MEL-2 cells after 48 hrs by SRB assay. The settings on record: SK-MEL-2, 48 h. It counts as functional.
For experiment [19], the system named is UO-31. Description: Anticancer activity against human UO31 cells after 48 hrs by SRB assay. The settings on record: UO-31, 48 h. It counts as functional.
The test system of experiment [20] is MCF7. As to the kind of experiment: Anticancer activity against human MCF7 cells after 48 hrs by SRB assay. Type of experiment: functional. The settings on record: MCF7, 48 h. The essentials:
as §2

Experiment [21] deals with HCC 2998. As to the kind of experiment: Anticancer activity against human HCC2998 cells after 48 hrs by SRB assay. It counts as functional. Particulars: HCC 2998, 48 h.
The test system of experiment [22] is NCI-H460. Description: Anticancer activity against human NCI-H460 cells after 48 hrs by SRB assay. It counts as functional. The settings on record: NCI-H460, 48 h.

Activity calls are given as the source filed them. The rule behind the calls is not given here.

What is called GI50 is the concentration at which growth is held to half of that of the control. A higher GI50 goes with less potent growth inhibition. As for `COc1ccc(C2=NOC(c3cc(OC)c(OC)c(OC)c3)C2)cc1OCCCCOc1cc2c(cc1OC)C(=O)N1CCC[C@H]1C=N2` (some centres not stated), the GI50 in experiment [1] was 210 nM; in [2], 190 nM; in [5], 250 nM; in [6], 220 nM; in [7], 260 nM; in experiment [8] it was 180 nM. Moreover, the GI50 in experiment [9] was 580 nM; in [11], 200 nM; in [12], 270 nM; in experiment [13], 370 nM; in experiment [15], 160 nM; in experiment [16], 180 nM. Besides, the GI50 amounted to 160 nM in [17]; 230 nM in experiment [18]; 290 nM in [19]; 200 nM in experiment [20]; 190 nM in experiment [21]; 210 nM in experiment [22]. Further, the result in [3] and in experiment [14] was Active. The Activity in [4] turned out to be 1.23%; in [10], 95.2%.

The values above are taken from ChEMBL document CHEMBL1240422, “Design, synthesis and biological evaluation of 3,5-diaryl-isoxazoline/isoxazole-pyrrolobenzodiazepine conjugates as potential anticancer agents” (2010).
